Reference: ChEMBL document CHEMBL4513216, “Probing the Open Global Health Chemical Diversity Library for Multistage-Active Starting Points for Next-Generation Antimalarials” (ACS Infect Dis, 2020)

Assay: Toxicity liver stage against HepG2, at 10uM
Format: cell-based
Design: test concentration 10 uM, cell line HepG2-A16-CD81EGFP
Conditions: human, HepG2-A16-CD81EGFP cells; read-out: INHIBITION
Summary of the method: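 Uninfected HepG2-A16-CD81EGFP cells, 3 × 10^3 per well, 1536-well, plated on prespotted compound at 10 μM final, parasite-free screening media added to match infected plates; puromycin 10 μM positive, DMSO 0.5% negative; run in parallel with 48 h PbLuc assay at 37 °C, 5% CO2; viability by CellTiter-Glo luminescence, normalized to controls.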

CCOC(=O)CCn1cnc2onc(-c3cc(OC)ccc3Cl)c2c1=O
cytotoxicity at 10 µM: -19%

O=C(NC[C@H]1OC[C@@H](NC(=O)c2ccccc2)[C@@H]1O)c1ccncc1
cytotoxicity at 10 µM: 2.55%

CC[C@H]1CN2CC[C@H]1C[C@@H]2CNCc1ccc2c(c1)OCO2
cytotoxicity at 10 µM: -5.9%

COC1CCN(C(=O)CC(C)(C)C)CC(=O)N(C)c2ccccc21 (stereo unspecified)
cytotoxicity at 10 µM: 2.44%

O=C1CC(c2ccc(C(=O)O)cc2)c2cnn(Cc3ccco3)c2N1 (stereo unspecified)
cytotoxicity at 10 µM: -0.869%

O=C(CCc1nc2cc(Br)cnc2[nH]1)NCCN1CCOCC1
cytotoxicity at 10 µM: 5.08%

COc1ccc(-n2nnc(C(N)=O)n2)cc1
cytotoxicity at 10 µM: 8.13%

Cc1nc(N(C)C)nc(C)c1NS(=O)(=O)c1ccc(F)cc1F
cytotoxicity at 10 µM: -3.58%

CN(C)C(=O)N1CCC(C2C(=O)Nc3ccccc32)CC1 (stereo unspecified)
cytotoxicity at 10 µM: 11.9%

COCC(=O)N1CCC2(CC1)NC(=O)[C@H]1CN(C(=O)N(C)C)C[C@H]12
cytotoxicity at 10 µM: 7%

Cc1cccc(CN2C(=O)CCC23CCN(C(=O)c2ccco2)CC3)c1
cytotoxicity at 10 µM: 6.09%

CCn1cc2c(n1)C(COCC1CC1)CN(C(=O)c1cc(C)on1)C2 (stereo unspecified)
cytotoxicity at 10 µM: 17.8%

CC(C)NC(=O)c1ccc2c(c1)C(c1nc[nH]n1)CN2C (stereo unspecified)
cytotoxicity at 10 µM: -141%

COCC1c2nnn(CC3CC3)c2CCN1C(=O)c1cc(C)on1 (stereo unspecified)
cytotoxicity at 10 µM: -132%

COC(=O)Cn1nc(-c2ccccc2F)ccc1=O
cytotoxicity at 10 µM: 8.01%

CCc1nn(-c2cc(Oc3cccc(C)c3)nc(C)n2)c(N)c1C#N
cytotoxicity at 10 µM: -9.8%

CCCNC(=O)Cn1nc(C(C)C)c2cnn(C(C)(C)C)c2c1=O
cytotoxicity at 10 µM: -20%

Cc1occc1C(=O)N1CCCC(C2=Nc3ccccc3S(=O)(=O)N2)C1 (stereo unspecified)
cytotoxicity at 10 µM: 4.03%

CNC(=O)C1(C)CN(c2nnc(C)c3ccccc23)CCO1 (stereo unspecified)
cytotoxicity at 10 µM: -1.61%

Cc1nc(C2CCCN(S(C)(=O)=O)C2)sc1Br (stereo unspecified)
cytotoxicity at 10 µM: -10.3%

CC(C)(C)C(=O)N1CCCC1c1nccnc1Cl (stereo unspecified)
cytotoxicity at 10 µM: 2.83%

CN(C)S(=O)(=O)N1CCC(C)(c2ncc(C(N)=O)s2)CC1
cytotoxicity at 10 µM: -0.318%

Cc1c(CN2CCCC2(C)C(=O)N2CCOCC2)cnn1C (stereo unspecified)
cytotoxicity at 10 µM: -6.29%

O=C(CCN1CCc2ccccc21)N1C[C@@H](O)[C@H](N2CCOCC2)C1
cytotoxicity at 10 µM: 1.23%

Cc1ccnc(NC(=O)c2c(C)oc(C)c2C)c1
cytotoxicity at 10 µM: 17.2%

CC(C)(C)c1cnc(CN2CCCS(=O)(=O)CC2)o1
cytotoxicity at 10 µM: -3.97%

c1cc(CNCCC2CCCO2)ccn1 (stereo unspecified)
cytotoxicity at 10 µM: -0.95%

CC(c1ccc(F)cc1F)N1CCN(CCC(=O)NC(N)=O)CC1 (stereo unspecified)
cytotoxicity at 10 µM: -8.58%

CNC(=O)C1CCCCN1C(=O)Cc1csc(-c2ccc(C)o2)n1 (stereo unspecified)
cytotoxicity at 10 µM: 8.61%

CCN(CCC#N)Cn1ncc2cn(-c3ccccc3)nc2c1=O
cytotoxicity at 10 µM: -14.5%

CC(CNC(=O)CCn1cncn1)N1CCc2ccccc21 (stereo unspecified)
cytotoxicity at 10 µM: -157%

Cc1ccc(C)n1-c1ccsc1C(=O)NCC(=O)N1CCCC1
cytotoxicity at 10 µM: -143%

CCc1noc(Cn2c(=O)c3c(C(F)(F)F)cc(C)nc3n2C)n1
cytotoxicity at 10 µM: -3.44%

Cc1ccc(NC(=O)N2CCCN(C(N)=O)CC2)s1
cytotoxicity at 10 µM: -6.58%

Cc1ncsc1C(=O)NCCNC(=O)OC(C)(C)C
cytotoxicity at 10 µM: 4.73%

CCN(CC)CCNC(=O)c1cnc(-c2ccccc2)nc1
cytotoxicity at 10 µM: 12.4%

Cc1n[nH]c(C2CN(CC(=O)NCc3sccc3C)CCO2)n1 (stereo unspecified)
cytotoxicity at 10 µM: -4.75%

O=S(=O)(NCC1COc2ccccc2C1)N1CCCCC1 (stereo unspecified)
cytotoxicity at 10 µM: -0.628%

COc1c(CNCc2cccnc2N2CCOCC2)c(C)nn1C
cytotoxicity at 10 µM: -151%

CCc1nnc2n1CCN(C(=O)c1ccc3cc[nH]c3c1)C2
cytotoxicity at 10 µM: -6.43%

CC(NC(=O)CCCOc1cccc(F)c1)c1ccncc1 (stereo unspecified)
cytotoxicity at 10 µM: -3.6%

Cc1cc(C)n(CC2CN(Cc3cccc(C#N)c3)CCO2)n1 (stereo unspecified)
cytotoxicity at 10 µM: -3.46%

CCc1ccc(CNc2ccccc2CN2CCC(O)CC2)o1
cytotoxicity at 10 µM: 4.34%

Cc1ccccc1CN1CCCN(C(=O)c2ccn(C)c(=O)c2)CC1
cytotoxicity at 10 µM: 1.62%

CC(C(=O)NCC1CCN(c2ccncc2)CC1)S(C)(=O)=O (stereo unspecified)
cytotoxicity at 10 µM: 17.4%

CC(CCS(C)(=O)=O)NC(=O)NCc1ccc2ccccc2c1 (stereo unspecified)
cytotoxicity at 10 µM: -137%

O=C(c1cnccn1)N(CCO)Cc1cc(Br)ccc1F
cytotoxicity at 10 µM: 5.64%

CCCn1nnnc1COc1ccc(C(=O)OC)cc1OC
cytotoxicity at 10 µM: -1.9%

CNC(=O)c1cccc(NC(=O)CN2CCCN(S(C)(=O)=O)CC2)c1
cytotoxicity at 10 µM: 3.56%

CCNc1nnc(SC(C(=O)NCc2cccnc2)C(C)C)s1 (stereo unspecified)
cytotoxicity at 10 µM: -13.3%

CN(CC1CCOCC1)C(=O)NCCCN1CCCCC1
cytotoxicity at 10 µM: 0.105%

N#Cc1c(F)cccc1N1CCN(C(=O)Nc2nncs2)CC1
cytotoxicity at 10 µM: -0.908%

CNC(=O)CS(=O)(=O)Cc1coc(-c2ccc(OC)cc2)n1
cytotoxicity at 10 µM: -2.95%

CCSc1cc(C(=O)NCCC(=O)Nc2ccccn2)ccn1
cytotoxicity at 10 µM: -8.62%

CN(C)CCCN1CC2(CCN(C3CCCOC3)CC2)OC1=O (stereo unspecified)
cytotoxicity at 10 µM: -5%

CC(C)(C)c1cc(=O)[nH]c(-c2ccccc2CN2CCCCCC2)n1
cytotoxicity at 10 µM: -42%
